Measurements as given in ChEMBL document CHEMBL3352485 (J Med Chem, 2014).
Activity calls are given as the source filed them. No cut-off for these calls is given here. Where a SMILES comes first, the peptide text is derived from it. [ ]: non-standard residue; d: D form. Arg(Me) = CNC(=N)NCCC[C@H](N)C(=O)O; azaGly = NNC(=O)O

Key:
[1] = Stability of the compound in aqueous solution assessed as residual ratio at pH 7 up to 2 weeks by HPLC analysis relative to initial level; assay type: physicochemical
How it was run: (§1)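 Peptides in aqueous solution at pH 1.2 (JP1, containing 10% acetonitrile), 3, 5 or 7 were kept in the dark at 37 °C for up to 2 weeks. Peptide remaining was quantified from HPLC peak area, with detection at 230–280 nm. The residual ratio (stability index) was expressed relative to the time-0 amount, taken as 100%.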

Rattus norvegicus [2] = test: Stimulation of LH release in Crl:CD(SD) rat assessed as LH AUC (0 to 4 hrs) at 0.01 to 1 nmol/kg, sc single dose relative to metastin; assay type: functional
[3] = Mean residence time in Sprague-Dawley rat at 1 mg/kg, iv after 24 hrs by LC-MS/MS analysis; assay type: ADME, organism-based; set-up: dose 1 mg/kg, route intravenous; conditions: in vivo
How it was run: (§2)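 Male Crl:CD(SD) rats (3 per group) got a single intravenous dose of 1 mg/kg. Blood was drawn at 5, 10, 15 and 30 min and at 1, 2, 4, 8 and 24 h. Plasma proteins were removed with 0.2% formic acid/methanol and acetonitrile, and the supernatant was treated with 0.4% formic acid. Peptide was quantified by LC-MS. Noncompartmental parameters were derived per rat, reported as mean ± SD (n = 3).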

KiSS-1 receptor [4] = biological target: T1, KiSS-1 receptor (Homo sapiens, UniProt Q969F8); test: Displacement of radioligand from human KISS1R transfected in CHO cells; assay type: cell-based
How it was run: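 Binding used membrane fractions prepared from CHO cells expressing recombinant human KISS1R.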

Rattus norvegicus [5] = test: Testosterone-suppressive activity in Crl:CD(SD) rat assessed as plasma testosterone level below the limit of detection at 10 to 100 pmol/hr, sc continuous administration through osmotic pumps measured up to 1 week by RIA; assay type: functional, organism-based
How it was run: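 Peptide in 50% DMSO was diluted in distilled water to 10, 30 or 100 μM pump solutions, giving 10–100 pmol/h by subcutaneous ALZET osmotic pump in male Crl:CD(SD) rats (n = 5). Vehicle served as control. Plasma testosterone was measured by RIA after 1 or 4 weeks, with values below 0.04 ng/mL set to 0.04. Results are mean ± SD of five rats, tested by one-tailed Shirley–Williams test versus vehicle.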

Rattus norvegicus [6] = species: Rattus norvegicus; test: Toxicity in rat; assay type: organism-based; conditions: in vivo
[7] = Cmax in Sprague-Dawley rat at 1 mg/kg, sc after 24 hrs by LC-MS/MS analysis; assay type: ADME, organism-based; set-up: dose 1 mg/kg, route subcutaneous; conditions: in vivo
How it was run: (§3)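 Single subcutaneous dose of 1 mg/kg in male Crl:CD(SD) rats, n = 3 per group. Blood was sampled from 5 min to 24 h (5, 10, 15, 30 min; 1, 2, 4, 8, 24 h). Plasma was deproteinized with formic acid/methanol and acetonitrile, and peptide levels were measured by LC-MS. Noncompartmental analysis per animal gave Cmax, Tmax, AUC0-24h, MRT and BA; values are mean ± SD (n = 3).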

[8] = Stability of the compound in aqueous solution assessed as residual ratio at pH 5 up to 2 weeks by HPLC analysis relative to initial level; assay type: physicochemical; how it was run: as §1
[9] = Stability of the compound in aqueous solution assessed as residual ratio at pH 7 up to 1 week by HPLC analysis relative to initial level; assay type: physicochemical; how it was run: as §1
Rattus norvegicus [10] = test: Testosterone-suppressive activity in Crl:CD(SD) rat assessed as number of animal with plasma testosterone level below the limit of detection at 0.05 mol/hr, sc through osmotic pumps measured after 6 days by RIA; assay type: functional
[11] = AUC (0 to 24 hrs) in Sprague-Dawley rat at 1 mg/kg, iv after 24 hrs by LC-MS/MS analysis; assay type: ADME, organism-based; set-up: time < 24 hr, dose 1 mg/kg, route intravenous; conditions: plasma; how it was run: as §2
[12] = Stability of the compound in aqueous solution assessed as residual ratio at pH 3 up to 2 weeks by HPLC analysis relative to initial level; assay type: physicochemical; how it was run: as §1
Rattus norvegicus [13] = test: Testosterone-suppressive activity in Crl:CD(SD) rat assessed as number of animal with plasma testosterone level below the limit of detection at 0.03 mol/hr, sc through osmotic pumps measured after 6 days by RIA; assay type: functional
[14] = Stability of the compound in aqueous solution assessed as residual ratio at pH 5 up to 1 week by HPLC analysis relative to initial level; assay type: physicochemical; how it was run: as §1
[15] = C5min in Sprague-Dawley rat at 1 mg/kg, iv after 5 mins by LC-MS/MS analysis; conditions: in vivo, read-out: Cmin
[16] = Volume of distribution at steady state in Sprague-Dawley rat at 1 mg/kg, iv after 24 hrs by LC-MS/MS analysis; assay type: ADME, organism-based; set-up: dose 1 mg/kg, route intravenous; conditions: in vivo, read-out: Vdss; how it was run: as §2
KiSS-1 receptor [17] = biological target: T2, KiSS-1 receptor (Rattus norvegicus, UniProt Q924U1); test: Agonist activity at rat KISS1R transfected in CHO cells assessed as intracellular calcium flux after 24 hrs by functional FLIPR assay; assay type: cell-based
Rattus norvegicus [18] = test: Stimulation of testosterone release in Crl:CD(SD) rat assessed as testosterone AUC (0 to 4 hrs) at 0.01 to 1 nmol/kg, sc single dose; assay type: functional, organism-based
Canis familiaris = species: Canis familiaris; test: Toxicity in dog; assay type: organism-based, Canis lupus familiaris; conditions: in vivo
[19] = Stability of the compound in aqueous solution assessed as residual ratio at pH 3 up to 1 week by HPLC analysis relative to initial level; assay type: physicochemical; how it was run: as §1
[20] = Mean residence time in Sprague-Dawley rat at 1 mg/kg, sc after 24 hrs by LC-MS/MS analysis; assay type: ADME, organism-based; set-up: dose 1 mg/kg, route subcutaneous; conditions: in vivo; how it was run: as §3
KiSS-1 receptor [21] = biological target: T2, KiSS-1 receptor; test: Displacement of radioligand from rat KISS1R transfected in CHO cells; assay type: cell-based
Rattus norvegicus [22] = test: Testosterone-suppressive activity in Crl:CD(SD) rat assessed as number of animal with plasma testosterone level below the limit of detection […], sc through osmotic pumps measured after 6 days by RIA; assay type: functional
[23] = Bioavailability in Sprague-Dawley rat at 1 mg/kg, sc after 24 hrs by LC-MS/MS analysis; assay type: ADME, organism-based; conditions: in vivo; how it was run: as §3
[24] = Stability of the compound in aqueous solution (JP1) assessed as residual ratio at pH 1.2 up to 1 week by HPLC analysis relative to initial level; assay type: physicochemical; how it was run: as §1
[25] = Total clearance in Sprague-Dawley rat at 1 mg/kg, iv after 24 hrs by LC-MS/MS analysis; assay type: ADME, organism-based; set-up: dose 1 mg/kg, route intravenous; conditions: in vivo; how it was run: as §2
KiSS-1 receptor [26] = biological target: T1, KiSS-1 receptor; test: Agonist activity at human KISS1R transfected in CHO cells assessed as intracellular calcium flux after 24 hrs by functional FLIPR assay; assay type: cell-based
How it was run: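 CHO cells stably expressing human KISS1R were seeded at 15 000 cells/mL, cultured 24 h, then loaded with fluo-3 for 1 h at 37 °C in HBSS/HEPES (pH 7.4) with probenecid and FBS. Cells were washed in HBSS with 2.5 mM probenecid. Peptides came from 1 mM DMSO stocks diluted in buffer containing probenecid, 0.2% BSA and 0.1% CHAPS. Fluorescence was recorded on FLIPR for 3 min; peak counts over 0–180 s gave agonist activity.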

[27] = Tmax in Sprague-Dawley rat at 1 mg/kg, sc after 24 hrs by LC-MS/MS analysis; assay type: ADME, organism-based; set-up: dose 1 mg/kg, route subcutaneous; conditions: in vivo; how it was run: as §3
[28] = AUC (0 to 24 hrs) in Sprague-Dawley rat at 1 mg/kg, sc after 24 hrs by LC-MS/MS analysis; assay type: ADME, organism-based; set-up: time < 24 hr, dose 1 mg/kg, route subcutaneous; conditions: plasma; how it was run: as §3
[29] = Stability of the compound in aqueous solution (JP1) assessed as residual ratio at pH 1.2 up to 2 weeks by HPLC analysis relative to initial level; assay type: physicochemical; how it was run: as §1

T1 sequence (Q969F8 whole entry): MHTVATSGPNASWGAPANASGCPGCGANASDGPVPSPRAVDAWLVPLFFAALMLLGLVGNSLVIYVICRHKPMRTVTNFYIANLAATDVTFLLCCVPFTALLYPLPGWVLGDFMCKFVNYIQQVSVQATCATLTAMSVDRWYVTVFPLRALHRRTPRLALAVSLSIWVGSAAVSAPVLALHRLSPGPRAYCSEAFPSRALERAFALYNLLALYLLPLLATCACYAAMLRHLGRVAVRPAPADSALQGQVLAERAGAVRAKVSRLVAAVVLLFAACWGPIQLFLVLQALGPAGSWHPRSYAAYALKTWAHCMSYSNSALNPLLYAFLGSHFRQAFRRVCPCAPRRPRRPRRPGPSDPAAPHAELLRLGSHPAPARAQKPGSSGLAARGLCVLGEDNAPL
T2 sequence (Q924U1 whole entry): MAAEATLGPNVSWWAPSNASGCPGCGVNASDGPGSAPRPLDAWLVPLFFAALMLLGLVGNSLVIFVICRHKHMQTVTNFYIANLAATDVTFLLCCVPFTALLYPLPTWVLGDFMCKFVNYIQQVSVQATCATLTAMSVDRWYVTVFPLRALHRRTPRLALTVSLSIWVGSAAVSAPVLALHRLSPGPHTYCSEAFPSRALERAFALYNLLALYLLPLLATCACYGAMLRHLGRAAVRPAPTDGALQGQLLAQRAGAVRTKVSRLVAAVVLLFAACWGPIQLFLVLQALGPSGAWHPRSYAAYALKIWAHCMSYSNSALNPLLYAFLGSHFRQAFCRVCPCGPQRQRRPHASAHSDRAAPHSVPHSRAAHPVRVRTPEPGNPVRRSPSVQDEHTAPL

remaining at 336 h [1]: 66.4%
MRT [3]: 41.4 min
Ki (KiSS-1 receptor [4]): 0.036 nM
Cmax [7]: 100 ng/mL
remaining at 336 h [8]: 93.6%
remaining at 168 h [9]: 79.7%
AUC(0-t) at 24 h [11]: 1220 ng·h/mL
remaining at 336 h [12]: 95.6%
remaining at 168 h [14]: 95.9%
concentration at 5 min [15]: 2510 ng/mL
Vd [16]: 0.562 L/kg
EC50 (KiSS-1 receptor [17]): 1.3 nM
remaining at 168 h [19]: 97.7%
MRT [20]: 51.6 min
Ki (KiSS-1 receptor [21]): 0.069 nM
bioavailability [23]: 9.4%
remaining at 168 h [24]: 55.6%
clearance [25]: 13.7 mL/min/kg
EC50 (KiSS-1 receptor [26]): 0.33 nM
Tmax [27]: 11.4 min
AUC(0-t) at 24 h [28]: 115 ng·h/mL
remaining at 336 h [29]: 28.8%
Structure (SMILES): CNC(=N)NCCC[C@H](NC(=O)[C@H](CC(C)C)NC(=O)NNC(=O)[C@H](Cc1ccccc1)NC(=O)[C@@H](NC(=O)[C@H](CC(N)=O)NC(=O)[C@@H](Cc1c[nH]c2ccccc12)NC(=O)[C@@H](Cc1ccc(O)cc1)NC(C)=O)[C@@H](C)O)C(=O)N[C@@H](Cc1c[nH]c2ccccc12)C(N)=O (Ac-[dY][dW]NTF[azaGly]L[Arg(Me)]W-NH2)
fold change (FC) (Rattus norvegicus [2]): 100
inhibition (Rattus norvegicus [5]): Active
Activity (Rattus norvegicus [6]): Non-toxic
Activity (Rattus norvegicus [10]): 5%
Activity (Rattus norvegicus [13]): 4%
Activity (Rattus norvegicus [18]): Active
Activity (Canis familiaris): Non-toxic
Activity (Rattus norvegicus [22]): 0 animals
